Activity calls are given as the source filed them. The rule behind the calls is not given here.
Tests used:
[1] = Inhibition of Trypanosoma brucei LeuRS expressed in Escherichia coli BL21 (DE3)-RIPL cells assessed as decrease in [14C]-Leucine tRNA synthesis incubated for 20 mins in presence of [14C]leucine followed by incubation with ATP for 15 mins by liquid scintillation counting method
Method in brief: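 T. brucei LeuRS was expressed in E. coli BL21(DE3)-RIPL. Reactions held 50 mM HEPES-KOH pH 7.8, 5 mM MgCl₂, 45 mM KCl, 1 mM DTT, 0.02% BSA, 0.4 mg/mL tRNA and [¹⁴C]leucine. They were preincubated 20 min at 37 °C without ATP, then run 15 min after adding 4 mM ATP. Three aliquots were spotted on filter paper and averaged for IC50.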

Trypanosoma brucei = assay: Potency index, ratio of IC50 of 2-(4-bromo-2-chlorophenoxy)-N-(4-sulfamoylphenylcarbamothioyl)acetamide to IC50 of compound for inhibition of Trypanosoma brucei LeuRS expressed in Escherichia coli BL21 (DE3)-RIPL cells in presence of [14C]leucine incubated for 20 mins followed by incubation with ATP for 15 mins by liquid scintillation counting method
[2] = tested on: Trypanosoma brucei brucei; assay: Antitrypanosomal activity against bloodstream form of Trypanosoma brucei brucei 221 assessed as parasite growth inhibition at 22 uM incubated for 72 hrs by resazurin staining based assay; type: functional, organism-based
[3] = tested on: Trypanosoma brucei brucei; assay: Antitrypanosomal activity against bloodstream form of Trypanosoma brucei brucei 221 assessed as parasite growth inhibition incubated for 72 hrs by resazurin staining based assay; type: functional, organism-based; details: Trypanosoma brucei, 221, 72 h
Method in brief: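 Bloodstream-form T. b. brucei 221 kept in log phase in HMI-11 at 37 °C, 5% CO2, and seeded from a 2×10⁵/mL (2-fold) suspension. Compounds were serially diluted in DMSO and tested in triplicate for 72 h. Resazurin was then added for 5 h more. Fluorescence was read at ex 544/em 590 nm.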

| Compound | IC50 [1] | other results |
| --- | --- | --- |
| NC(=O)CC[C@H](N)C(=O)NS(=O)(=O)c1ccc(NC(=O)COc2ccc(Br)cc2Cl)cc1 | 285 µM | – |
| CC(C)C[C@H](N)C(=O)NS(=O)(=O)c1ccc(NC(=O)COc2ccc(Br)cc2Cl)cc1 | 38.4 µM | Ratio IC50 (Trypanosoma brucei): 5 |
| NS(=O)(=O)c1ccc(NC(=S)NC(=O)COc2ccc(Br)cc2Cl)cc1 | 174 µM | – |
| O=C(COc1ccc(Br)cc1Cl)Nc1ccc(S(=O)(=O)NC(=O)c2ccco2)cc1 | 251 µM | – |
| CC(C)(C)OC(=O)N[C@@H](Cc1ccccc1)C(=O)NS(=O)(=O)c1ccc(NC(=O)COc2ccc(Br)cc2Cl)cc1 | 281 µM | – |
| N[C@@H](Cc1ccccc1)C(=O)NS(=O)(=O)c1ccc(NC(=O)COc2ccc(Br)cc2Cl)cc1 | > 1000 µM | – |
| COc1ccc(OCC(=O)Nc2cccc(S(=O)(=O)NC(=O)[C@@H](N)CC(C)C)c2)cc1 | 3.58 µM | – |
| CC(C)C[C@H](N)C(=O)NS(=O)(=O)c1cccc(NC(=O)COc2ccc([N+](=O)[O-])cc2)c1 | 6.81 µM | – |
| NS(=O)(=O)c1ccc(NC(=O)COc2ccc(Br)cc2Cl)cc1 | 191 µM | – |
| CC(C)C[C@H](N)C(=O)NS(=O)(=O)c1cccc(NC(=O)COc2ccccc2)c1 | 5.51 µM | – |
| CC(C)C[C@H](N)C(=O)NS(=O)(=O)c1cccc(NC(=O)COc2ccc(-c3ccccc3)cc2)c1 | 7.28 µM | inhibition [2]: Active; IC50 [3]: 33.3 µM |
| CC(C)(C)OC(=O)N[C@@H](CCC(N)=O)C(=O)NS(=O)(=O)c1ccc(NC(=O)COc2ccc(Br)cc2Cl)cc1 | 685 µM | – |
| CC(C)(C)OC(=O)N[C@@H](CCC(=O)OCc1ccccc1)C(=O)NS(=O)(=O)c1ccc(NC(=O)COc2ccc(Br)cc2Cl)cc1 | 98 µM | – |
| O=C(COc1ccc(Br)cc1Cl)Nc1ccc(S(=O)(=O)NC(=O)[C@H](Cc2ccccc2)NC(=O)OCc2ccccc2)cc1 | 116 µM | – |
| CC[C@H](C)[C@H](NC(=O)OC(C)(C)C)C(=O)NS(=O)(=O)c1ccc(NC(=O)COc2ccc(Br)cc2Cl)cc1 | 346 µM | – |
| CC(C)C[C@H](NC(=O)OCc1ccccc1)C(=O)NS(=O)(=O)c1ccc(NC(=O)COc2ccc(Br)cc2Cl)cc1 | 110 µM | – |
| CC(C)C[C@H](N)C(=O)NS(=O)(=O)c1cccc(NC(=O)COc2ccccc2Cl)c1 | 5.69 µM | – |
| CC(C)C[C@H](NC(=O)OC(C)(C)C)C(=O)NS(=O)(=O)c1ccc(NC(=O)COc2ccc(Br)cc2Cl)cc1 | 404 µM | – |
| CCOC(=O)CC[C@H](N)C(=O)NS(=O)(=O)c1ccc(NC(=O)COc2ccc(Br)cc2Cl)cc1 | > 1000 µM | – |
| N[C@@H](CCC(=O)O)C(=O)NS(=O)(=O)c1ccc(NC(=O)COc2ccc(Br)cc2Cl)cc1 | 428 µM | – |
| CC(C)C[C@H](N)C(=O)NS(=O)(=O)c1cccc(NC(=O)COc2cccc(-c3ccccc3)c2)c1 | 0.7 µM | Ratio IC50 (Trypanosoma brucei): 250 |
| COc1cccc(OCC(=O)Nc2cccc(S(=O)(=O)NC(=O)[C@@H](N)CC(C)C)c2)c1 | 2.68 µM | – |
| CC[C@H](C)[C@H](N)C(=O)NS(=O)(=O)c1ccc(NC(=O)COc2ccc(Br)cc2Cl)cc1 | > 1000 µM | – |

Source: ChEMBL document CHEMBL4312032, “Design and synthesis of α-phenoxy-N-sulfonylphenyl acetamides as Trypanosoma brucei Leucyl-tRNA synthetase inhibitors” (Eur J Med Chem, 2020)
